Article PMC9774327 (ACS Omega, 2022)
Where a SMILES comes first, the peptide text is derived from it. Bridges are numbered along the chain shown (N, C = ends). Where no end group is shown, it is not given here. [ ]: non-standard residue; d: D form. S5 = C=CCCC[C@](C)(N)C(=O)O

How the values were obtained:
HL-60 cells = assay: NBT reduction assay of VDR-mediated cell differentiation; type: cell-based; settings: 1 μM peptide with 30 nM VD3, 48 h, NBT-positive cells counted
Method in brief: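 HL-60 cells in RPMI-1640 with 10% heat-inactivated FBS were treated 48 h with VD₃ (30 nM) with or without peptide. Cells were then stained with 1 mg/mL NBT plus 320 nM PMA for 30 min at 37 °C. NBT-positive cells were counted microscopically among more than 200 cells and expressed as a percentage. Data are means ± SD of three independent experiments.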

[1] = target: T1, VDR-mediated transcription in MCF-7 cells expressing the VDR (Homo sapiens, UniProt P11473); assay: Dual-luciferase reporter gene assay of VDR-mediated transcription; type: cell-based; settings: 3 μM peptide, 30 nM calcitriol defined as 100%, 16 h incubation
T1 sequence (P11473 1-427): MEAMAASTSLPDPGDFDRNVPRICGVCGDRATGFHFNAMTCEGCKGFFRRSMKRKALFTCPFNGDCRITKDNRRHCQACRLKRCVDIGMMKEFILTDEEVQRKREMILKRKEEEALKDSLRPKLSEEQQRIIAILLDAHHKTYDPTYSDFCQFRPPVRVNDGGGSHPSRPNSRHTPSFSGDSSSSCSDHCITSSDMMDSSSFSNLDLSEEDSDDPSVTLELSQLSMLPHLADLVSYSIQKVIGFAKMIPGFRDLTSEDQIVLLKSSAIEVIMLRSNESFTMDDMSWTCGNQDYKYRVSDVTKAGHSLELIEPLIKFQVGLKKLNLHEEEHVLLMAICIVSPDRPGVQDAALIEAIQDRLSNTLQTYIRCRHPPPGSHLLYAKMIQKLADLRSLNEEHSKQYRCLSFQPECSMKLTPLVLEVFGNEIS
Method in brief: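 MCF-7 cells (RPMI-1640, 10% heat-inactivated FBS, 1% penicillin/streptomycin) seeded at 4×10^4 cells/well and cultured 24 h. Cells were co-transfected by lipofection with a VDRE-firefly luciferase reporter and SV40-Renilla luciferase control. After 8 h, test compound was added with 1α,25(OH)₂D₃ (30 nM) for 16 h. Dual-luciferase activity was read in lysates, with 30 nM calcitriol activation set as 100%.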

MCF-7 cells = assay: Confocal microscope observation of intracellular localization; type: cell-based; settings: peptide 1 μM with LysoTracker 70 nM for 2 h, Figure S8
Method in brief: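 MCF-7 cells grown in RPMI-1640 with 10% heat-inactivated FBS and 1% penicillin/streptomycin, then plated on glass-bottom dishes. They were co-incubated 2 h with peptide and LysoTracker, then stained with Hoechst33342 for 5 min and washed with PBS before confocal imaging.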

[2] = target: ligand binding domain of rat VDR with a deleted loop region (Ser165–Pro211) (rat) (UniProt P13053); assay: fluorescence polarisation
Chain of ligand binding domain of rat VDR with a deleted loop region (Ser165–Pro211) (rat) (P13053 212-423, stated change not applied): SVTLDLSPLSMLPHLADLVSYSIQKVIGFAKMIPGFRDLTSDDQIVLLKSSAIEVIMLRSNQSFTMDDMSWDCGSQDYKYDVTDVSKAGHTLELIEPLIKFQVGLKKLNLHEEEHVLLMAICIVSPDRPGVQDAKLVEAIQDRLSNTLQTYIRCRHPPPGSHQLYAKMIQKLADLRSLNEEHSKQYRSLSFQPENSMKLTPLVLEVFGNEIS

Row | Molecule | inhibition of HL-60 cell differentiation at 1 μM (HL-60 cells) | % Inhibition at 3 μM of VDR-mediated transcriptional activity [1] | intracellular localization (confocal microscopy) (MCF-7 cells) | relative value of IC50 (to SRC2-3) [2]
1 | KENALLRYLLDKDGGGRRRRRRRRR-NH2 [Peptide 21] | did not inhibit cell differentiation |  |  | 
2 | CC(C)C[C@H](NC(=O)[C@H](CC(C)C)NC(=O)[C@]1(C)CCCC=CCCC[C@](C)(NC(=O)[C@H](CC(N)=O)NC(=O)[C@H](CCC(=O)O)NC(=O)[C@@H](N)CCCCN)C(=O)N[C@@H](CC(C)C)C(=O)N[C@@H](CC(C)C)C(=O)N[C@@H](CCCNC(=N)N)C(=O)N1)C(=O)N[C@@H](CC(=O)O)C(=O)N[C@@H](CCCCN)C(=O)N[C@@H](CC(=O)O)C(=O)NCC(=O)NCC(=O)NCC(=O)N[C@@H](CCCNC(=N)N)C(=O)N[C@@H](CCCNC(=N)N)C(=O)N[C@@H](CCCNC(=N)N)C(=O)N[C@@H](CCCNC(=N)N)C(=O)N[C@@H](CCCNC(=N)N)C(=O)N[C@@H](CCCNC(=N)N)C(=O)N[C@@H](CCCNC(=N)N)C(=O)N[C@@H](CCCNC(=N)N)C(=O)N[C@@H](CCCNC(=N)N)C(N)=O [Peptide 23] (H-KEN[S5]LLR[S5]LLDKDGGGRRRRRRRRR-NH2; staple 4-8) |  | 44.3% | localized in the endosome | 
3 | CC(C)C[C@H](NC(=O)[C@H](C)NC(=O)[C@H](CC(N)=O)NC(=O)[C@H](CCC(=O)O)NC(=O)[C@@H](N)CCCCN)C(=O)N[C@@H](CC(C)C)C(=O)N[C@@H](CCCNC(=N)N)C(=O)N[C@@]1(C)CCCC=CCCC[C@@](C)(C(=O)N[C@@H](CC(=O)O)C(=O)NCC(=O)NCC(=O)NCC(=O)N[C@@H](CCCNC(=N)N)C(=O)N[C@@H](CCCNC(=N)N)C(=O)N[C@@H](CCCNC(=N)N)C(=O)N[C@@H](CCCNC(=N)N)C(=O)N[C@@H](CCCNC(=N)N)C(=O)N[C@@H](CCCNC(=N)N)C(=O)N[C@@H](CCCNC(=N)N)C(=O)N[C@@H](CCCNC(=N)N)C(=O)N[C@@H](CCCNC(=N)N)C(N)=O)NC(=O)[C@H](CC(=O)O)NC(=O)[C@H](CC(C)C)NC(=O)[C@H](CC(C)C)NC1=O [Peptide 24] | did not inhibit cell differentiation |  | broadly localized over the entire cell | 
4 | SRC2-3 peptide |  |  |  | 1
